rCAG RNA binder – molecules binding r(CAG) RNA repeats; inhibition, % at 3 µM; r(CAG) RNA repeat, TO-PRO-1 dye displacement fluorescence; 1.3% of 370,000 active; AID 651821;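 active = inhibition above the plate cutoff, the mean of all test compounds on that plate plus 3 SD, cut at about 35% in these data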;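 note: higher means more dye released from RNA so lower well fluorescence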
SIAE inh – human SIAE inhibition, primary screen | inhibition, % at 9.66 µM | 0.69% of 370,000 active | SIAE FP-Rh probe binding, fluorescence polarization | AID 1053197;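 active = inhibition above a cutoff: mean of compounds within the control limits plus 3 SD of those, cut at about 17% in these data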
TCR-CD3 inh – inhibitors of human TCR-CD3 interaction; TAMRA-labeled TCR probe fluorescence, biochemical; inhibition, % at 9.4 µM; 0.37% of 360,000 active; in the data active = inhibition above about 19%;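 note: recombinant mutant TCR 2C K166C tagged with TAMRA read by polarization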
HTRA1 inh – HTRA1 (human) protease inhibition. inhibition, % at 5.96 µM. AID 504803. recombinant HTRA1, FP-rhodamine activity-based probe, fluorescence polarization. 0.5% of 340,000 active; in the data active = inhibition above about 36%
mABHD4 FP – inhibitors of mouse ABHD4; purified mABHD4, FP-Rh probe fluorescence polarization; inhibition, % at 8.92 µM; Q8VD66; 0.54% of 370,000 active;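 active = inhibition exceeding the mean over every tested compound plus 3 SD, cut at about 30% in these data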
Target sequence (Q8VD66 whole entry, looked up): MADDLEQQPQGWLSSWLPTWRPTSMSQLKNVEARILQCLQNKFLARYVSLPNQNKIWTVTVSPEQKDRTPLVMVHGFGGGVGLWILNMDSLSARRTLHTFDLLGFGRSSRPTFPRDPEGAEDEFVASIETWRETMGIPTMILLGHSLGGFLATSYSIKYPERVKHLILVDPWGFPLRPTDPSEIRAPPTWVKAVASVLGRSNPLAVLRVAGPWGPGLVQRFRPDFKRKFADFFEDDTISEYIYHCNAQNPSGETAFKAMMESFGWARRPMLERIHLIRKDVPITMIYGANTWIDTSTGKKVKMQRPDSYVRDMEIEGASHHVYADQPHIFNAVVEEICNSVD
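system = mouse ABHD4 enzyme, wild type | medium = HEPES pH 7.0, NaCl, Pluronic buffer | also added = FP-Rh probe | incubation = Enzyme–compound pre-incubation 45 min, then probe 60 min, both 25 °C | technique = fluorescence polarization, excitation 525 nm, emission 598 nm, BODIPY TMR filters | controls = S159A mutant high control, sample median low control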
SIAE inh conf – confirmation of human SIAE inhibitors. shares compounds with SIAE inh. SIAE FP-Rh activity-based probe, fluorescence polarization. inhibition, % at 9.66 µM. 13% of 2,300 active;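 active = mean inhibition of the replicates above the hit cutoff set in the primary screen, cut at about 17% in these data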;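 note: inhibitors lower polarization as more probe stays unbound to SIAE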
Of the large screens only hits and unclear results are named; the others gave an inactive call (follow-up assays come after a bar, where shown). In the library only some 2.5% were active in any assay of this set; here they are far more common.

COc1ccc(OC)c(/C=N\Nc2nccs2)c1	SIAE inh 18 | SIAE inh conf inactive
c1ccc(Oc2ccc(-c3ccnc4nc(N5CCN(c6ccccc6)CC5)nn34)cc2)cc1	SIAE inh 22 | SIAE inh conf inactive
Nc1nnc(-c2ccco2)s1	none
NC(=O)c1ccc(Nc2ccc([N+](=O)[O-])cc2[N+](=O)[O-])cc1	none
O=C(CC12CC3CC(CC(C3)C1)C2)Nc1ccccc1N1CCOCC1	none
CN(C)c1ccc(C(CNS(=O)(=O)c2ccc(F)c(F)c2)c2c[nH]c3ccccc23)cc1 (centres undefined)	SIAE inh 27 | SIAE inh conf inactive
CC1(C(=O)Nc2ccc3ccccc3c2)CCC(=O)N1C1CC1 (centres undefined)	none (no result: HTRA1 inh)
CCOc1cc2nc(-c3ccc(OC)c(OC)c3)nc(NCCCN3CCOCC3)c2cc1OC	none
Cc1[nH]n(-c2ccccc2)c(=O)c1/C=N/NC(=O)c1cccc([N+](=O)[O-])c1	SIAE inh 20.0 | SIAE inh conf inactive
O=C(O)CC/C(=C\c1ccc2c(c1)OCO2)c1nc2ccccc2s1	none
COc1cc(N/N=C(\C)c2ccc(O)c(C)c2)nc(-c2ccccc2)n1	none
CC(=O)Nc1sc(N)nc1-c1ccccc1	none
O=C1[C@@H](C2CC2)[C@@H]2c3ccccc3C=NN2[C@@H]2c3ccccc3C=NN12	SIAE inh 23.1 (no result: TCR-CD3 inh, HTRA1 inh) | SIAE inh conf inactive
C=CCNC(=O)c1onc(CSc2ccccc2)c1C(=O)O	none
NNc1nc2c(-c3cccc(C(F)(F)F)c3)nnn2c2ccccc12	SIAE inh 22 | SIAE inh conf inactive
CC1=CN2C(=N)/C(=C/c3ccco3)C(=O)N=C2S1	none
COc1ccc(N2CC(=O)N(c3ccc(OC)c(OC)c3)CC2=O)cc1OC	SIAE inh 19 | SIAE inh conf inactive
CCCCOc1ccc(C(=O)N/C(=C/C=C/c2ccccc2)C(=O)NC)cc1	none
COc1ccccc1C(C)NCC(=O)Nc1ccccc1C(F)(F)F (centres undefined)	none
Cn1c(=O)n(Cc2ccccc2)c(=O)c2c1nc1n2CCN1Cc1ccco1	SIAE inh 19 | SIAE inh conf inactive
O=C(NCC(c1ccco1)N1CCc2ccccc21)c1ccccc1 (centres undefined)	SIAE inh 23 | SIAE inh conf inactive
COc1ccc(-c2[nH]c(-c3cccc(OC)c3)nc2SCC(=O)NC2CCCC2)cc1	SIAE inh 24 | SIAE inh conf inactive
CC(OC(=O)CCc1nc2ccccc2c(=O)[nH]1)C(=O)c1ccc(C(C)(C)C)cc1 (centres undefined)	none
O=C(Nc1ccccc1)/C(=C/c1cccnc1)NC(=O)c1ccco1	SIAE inh 20.1 | SIAE inh conf inactive
COc1ccc(CC(=O)Nc2nc3ccccc3[nH]2)cc1	none
CO/N=C/c1cc([N+](=O)[O-])ccc1Sc1ccc(C)cc1	none
Cc1ccc(-n2ccnc(SCC(=O)NC3CCCC3)c2=O)cc1Cl	SIAE inh 17.4 | SIAE inh conf inactive
O=C1CN(C(=O)CSc2ccccn2)c2ccccc2N1	none
COc1ccc(NC(=O)c2coc(C)c2)cc1	SIAE inh 19 | SIAE inh conf inactive
CCN(CC(=O)Nc1ccc(NC(C)=O)cc1)C(=O)c1cccc2ccccc12	SIAE inh 18 | SIAE inh conf inactive
O=C(NCc1ccncc1)c1cccc(S(=O)(=O)N2CCc3ccccc32)c1	none
O=C(Nc1cccc(Br)c1)c1cc(S(=O)(=O)N2CCOCC2)cs1	none
CC(NC=C1C(=O)OC(C)(C)OC1=O)C(=O)O (centres undefined)	none
COc1ccc(N2CCN(C(=O)CCCNC(=O)Cn3cnc4sc(C)c(C)c4c3=O)CC2)cc1	none
COc1ccc2c(c1)CCc1sc(NC(=O)c3ccc(C)cc3)nc1-2	SIAE inh 18 | SIAE inh conf inactive
COc1ccc2[nH]c(=O)c(CN(CCO)C(=O)NCc3ccccc3)cc2c1	none
COc1cc(NC(=O)Nc2nc(C(N)C3CCCCC3)cs2)cc(OC)c1OC (centres undefined)	SIAE inh 20.6 (no result: HTRA1 inh) | SIAE inh conf inactive
CN(C)C1=C(Cl)C(=O)N(c2ccc(Cl)c(Cl)c2)C1=O	SIAE inh 18.8 | SIAE inh conf inactive
Cc1ccc(NC(=O)NCc2ccccn2)cc1	none
CCc1ccccc1N(C(=O)Cn1nnc2ccccc21)C(C(=O)NCCOC)c1ccco1 (centres undefined)	none
N/C(=N\OC(=O)Oc1ccccc1)c1ccc(Cl)cc1	none
O=C(NCCOc1ccccc1F)c1ccccc1SCc1ccc(F)cc1	none
O=C(CCc1c[nH]c2ccccc12)Nc1ccc(Oc2cccnc2)cc1	SIAE inh 22 (no result: HTRA1 inh) | SIAE inh conf 32
CNC(=O)NC(=O)CSc1nc(-c2cccs2)c(C#N)c(=O)[nH]1	none
CC(=O)N1c2ccc(S(=O)(=O)NCc3ccccc3Cl)cc2CC1C (centres undefined)	SIAE inh 18 | SIAE inh conf inactive
CCN1CCN(C(=O)c2ccc(N3CC4CC(C3)c3cccc(=O)n3C4)c(NC(=O)c3cc(OC)cc(OC)c3)c2)CC1 (centres undefined)	SIAE inh 26.5 | SIAE inh conf inactive
OC(COC(c1ccccc1)c1ccccc1)CN1CCOCC1 (centres undefined)	none
CCNc1nc(NCC)nc(N/N=C/c2ccc(O)c(O)c2)n1	SIAE inh 18 | SIAE inh conf inactive
CCOC(=O)CNC(=O)C(Cc1ccccc1)NC(=O)OCc1ccccc1 (centres undefined)	none
CCCNC(=O)C1(C)CCN1C(=O)c1ccccc1CCc1ccccc1 (centres undefined)	none (no result: HTRA1 inh)
O=C(NNC(=S)NC(=O)c1cccnc1)c1ccccc1	none
C[C@H](CO)N1C[C@H](C)[C@H](CN(C)S(=O)(=O)c2ccccc2)Oc2ccc(NC(=O)NC3CCCCC3)cc2CC1=O	SIAE inh 30 | SIAE inh conf inactive
CN(C)c1ccc(NC(=O)Nc2csc3ccccc23)cc1	SIAE inh 18 (no result: HTRA1 inh) | SIAE inh conf inactive
N/C(=N\OC(=O)c1ccc2ccccc2c1)c1ccccn1	none
COC[C@H]1CCCN1c1cccc2c1S(=O)(=O)N(C1CC1)CCCO2	none (no result: TCR-CD3 inh, HTRA1 inh)
COc1ccc(S(=O)(=O)N2CCCC2)cc1C(=O)O	SIAE inh 18 | SIAE inh conf inactive
O=C(c1cccc(S(=O)(=O)N2CCCCCC2)c1)N1CCN(c2ccccc2)CC1	SIAE inh 17 | SIAE inh conf inactive
Cn1cccc1-c1cc(C(=O)N/N=C/c2cc(Br)ccc2O)[nH]n1	SIAE inh 24 | SIAE inh conf inactive

Screening data deposited in PubChem BioAssay by The Scripps Research Institute Molecular Screening Center.
